Measurements pooled from the literature.
Protocols differ between the studies behind these lines.
Target: Receptor-interacting serine/threonine-protein kinase 2 (RIPK2, Homo sapiens, UniProt O43353)

| Structure (SMILES) | assay | setting | measurement | value |
| --- | --- | --- | --- | --- |
| Cc1ccc(Nc2nccc(N(C)c3ccc4c(C)n(C)nc4c3)n2)cc1S(N)(=O)=O | enzyme activity, inhibitor | 0.5 µM | remaining activity | 68.2% |
| Oc1cccc(-c2nc(N3CCOCC3)c3oc4ncccc4c3n2)c1 | enzyme activity, inhibitor | 10 µM | remaining activity | 72% |
| Nc1ncnc2occ(-c3ccc(NC(=O)Nc4cc(C(F)(F)F)ccc4F)cc3)c12 | cell-free assay, inhibitor | 20 µM | remaining signal | 4.2% |
| CCCOc1ccc([C@H]2[C@H](C(=O)O)[C@@H](c3ccc4c(c3)OCO4)CN2CC(=O)Nc2c(CC)cccc2CC)cc1 | cell-free assay, competition with immobilised ligand | 1 µM | remaining binding | 100% |
| C[C@@H]1CCN(C(=O)CC#N)C[C@@H]1N(C)c1ncnc2[nH]ccc12 | cell-free assay, inhibitor | 0.5 µM | remaining signal | 113% |
| O=C(O)[C@H]1[C@H](Cn2nnc3ccccc3c2=O)CC[C@@H]1C(=O)c1ccc(OCCC2CCOCC2)cc1 | cell-free assay, competition with immobilised ligand | 1 µM | remaining binding | 100% |
| O=C(Nc1cnn(-c2csc(C(=O)NC3COC3)c2)c1)Nc1c(F)cccc1Cl | enzyme activity, inhibitor | 5 µM | remaining activity | 80.2% |
| CCCS(=O)(=O)Nc1ccc(F)c(C(=O)c2c[nH]c3ncc(-c4ccc(Cl)cc4)cc23)c1F | enzyme activity, inhibitor | 1 µM | inhibition | < 10% |
| COc1cc(/C=C/C(=O)CC(=O)/C=C/c2ccc(O)c(OC)c2)ccc1O | enzyme activity, inhibitor | 1 µM | activity vs control | 16% |
| CCCOc1ccc(OC)c(F)c1C(=O)c1ccc(C(=O)N[C@@H]2CNC[C@H]2NC(=O)c2ccc3[nH]ncc3c2)cc1 | enzyme activity, inhibitor | 10 µM | remaining activity | 91% |
| Cc1cc(NC(=O)c2cccc3cc(-c4cccc5[nH]nc(N)c45)ccc23)ccc1F | enzyme activity, inhibitor | 0.1 µM | activity vs control | 110% |
| CNCc1ccc(-c2cc(-c3nc(-c4ccc(S(=O)(=O)C(C)C)cc4)cnc3N)on2)cc1 | enzyme activity, inhibitor | 0.4 µM | inhibition | 6% |
| Cc1ccc(NC(=O)c2ccc(C)c(C(F)(F)F)c2)cc1C#Cc1nn(C2CCC(O)CC2)c2ncnc(N)c12 (stereo not shown) | cell-free assay | 10 µM | remaining signal | 21% |
| CC(C)(C)c1nc2c(s1)c1nc(N)ncc1c1ccc(NS(=O)(=O)c3c(F)cccc3F)c(F)c12 | enzyme activity, inhibitor, radiometric | 1 µM | remaining activity | 70% |
| COc1cc(Nc2cnc(C#N)c(O[C@H](C)CN(C)C)n2)ncc1-c1cnn(C)c1 | enzyme activity, inhibitor, radiometric | 10 µM | remaining activity | 71% |
| FC(F)(F)Oc1cccc(-c2cnc3ccc(-c4ccncc4)nn23)c1 | enzyme activity, inhibitor, radiometric | 5 µM | activity vs control | 22% |
| COc1cc(-c2cn(C3CCc4ccccc4N(CC(F)(F)F)C3=O)nn2)ccc1-n1ccc(C)n1 (stereo not shown) | cell-free assay, competition with immobilised ligand | 1 µM | remaining binding | 93% |
| Cn1cnc(Br)c1C1=CN(c2ncnc3[nH]cnc23)CCS1 | enzyme activity, inhibitor, radiometric | 2 µM | inhibition | 34% |
| CCc1ccccc1C(=O)Nc1n[nH]c2c(C)c(F)c(C3C(C#N)=C(C)N(C)C(C)=C3C#N)cc12 | cell-free assay, competition with immobilised ligand | 1 µM | remaining binding | 100% |
| CCN(CC)CCNC(=O)c1c(C)[nH]c(/C=C2\C(=O)Nc3ccc(F)cc32)c1C | enzyme activity, inhibitor | 0.3 µM | inhibition | -10% |
| COc1ccc2c(c1)O[C@H](c1ccc(OC)c(OC)c1)C[C@@H]2NC(=O)C1(c2ccc3c(c2)OC(F)(F)O3)CC1 | cell-free assay, competition with immobilised ligand | 1 µM | remaining binding | 100% |
| O=C(Nc1cnn(-c2csc(C(=O)NC3COC3)c2)c1)Nc1ccccc1Cl | enzyme activity, inhibitor | 5 µM | remaining activity | 120% |
| C[C@@H]1CN(c2cc(-c3n[nH]c4ccc(OC5(C)CC5)cc34)ncn2)C[C@H](C)O1 | cell-free assay, competition with immobilised ligand | 0.1 µM | remaining binding | 100% |
| CNC(=O)c1cc(Oc2ccc(NC(=O)Nc3ccc(Cl)c(C(F)(F)F)c3)cc2)ccn1 | cell-free assay | 0.5 µM | remaining signal | 86.2% |
| Cc1nccc(COC(=O)N2C[C@@H]3[C@@H](CNC(=O)c4ccc5[nH]nnc5c4)[C@@H]3C2)n1 | cell-free assay, competition with immobilised ligand | 1 µM | remaining binding | 100% |
| Cc1ccc(C(=O)NCc2ccsc2)cc1C#Cc1cn(C(C)C)c2ncnc(N)c12 | enzyme activity, inhibitor | 1 µM | activity vs control | 14% |
| CCS(=O)(=O)c1cc2cc(C[C@](O)(CC(C)(C)c3ccc(F)cc3C(N)=O)C(F)(F)F)[nH]c2cn1 | cell-free assay, competition with immobilised ligand | 1 µM | remaining binding | 67% |
| Oc1ccc(-c2nc(-c3ccncc3)c(-c3ccc(F)cc3)[nH]2)cc1 | cell-free assay | 0.5 µM | remaining signal | 46.8% |
